This note sets out measurements from publication PMC3428850 (Molecular cancer therapeutics, 2012).

The test system of one series is SW620 cells. The series can be described thus: clonogenic survival assay. It counts as cell-based, human.
Another series concerns LoVo cells. The series can be described thus: clonogenic survival assay. Format: cell-based, human. The method, boiled down: (§1)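 Cells in RPMI 1640/10% FBS were exposed in 6-well plates for 16 h to etoposide or doxorubicin with or without test compound (1 μM), or to test compound alone. Cells then harvested and reseeded in drug-free medium. Colonies stained with crystal violet after 10-14 days and counted automatically. Fold enhancement = survival with cytotoxic alone / survival with cytotoxic + 1 μM test compound. Means ± SD, n = 3.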

A further series deals with MCF7 cells. As to the kind of experiment: clonogenic survival assay. It counts as cell-based, human. Summed up:
as §1

For another series, the system named is T47D cells. The series can be described thus: clonogenic survival assay. Format: cell-based, human. The method, boiled down: as §1
A further series has as its system MDA-MB-231 cells. As to the kind of experiment: clonogenic survival assay. It counts as cell-based, human. Summed up:
as §1

Another series concerns M059J cells. The series can be described thus: clonogenic survival assay, DNA-PKcs-deficient cells. Format: cell-based, human. Particulars: clonogenic survival. Summed up: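 Human glioblastoma M059J cells (DNA-PKcs-deficient) and M059-Fus-1 cells (chromosome 8 transfected; G-418 200 μg/ml) in DMEM/10% FBS. Etoposide or doxorubicin alone or with 1 μM test compound, or test compound alone, for 16 h. Reseeded drug-free. Crystal violet colony counts after 10-14 days. Fold enhancement as survival ratio. Means ± SD, n = 3.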

The next series relates to MCF7 xenografts. As to the kind of experiment: anti-tumour efficacy study, MCF7 xenografts. It counts as in vivo. Particulars: MCF7 tumour-bearing mice.
A further series has as its system SW620 xenografts. The series can be described thus: anti-tumour efficacy study, SW620 xenografts. It counts as in vivo, mice. The method, boiled down:
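Female athymic CD1-nu/nu mice with s.c. SW620, n = 5/group, treated once tumours were palpable (~5 × 5 mm, day 8-10). Controls: saline i.p. daily. Test compound 10 mg/kg i.p. for 5 days. Etoposide phosphate 11.35 mg/kg i.p. (10 mg/kg etoposide) daily × 5. Combination: test compound i.p. once or twice daily × 5, first dose just before etoposide. Caliper volume a²×b/2; median RTV (day 0 = 1); time to RTV4.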

The test system of a further series is PI-3K. The series can be described thus: PI-3K-dependent AKT phosphorylation. Format: cell-based, human. Particulars: read-out: IC50 PI-3K-mediated AKT phosphorylation; MCF7 cells, IGF-1 stimulated. Summed up:
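MCF7 cells in RPMI 1640/10% FBS. Exposed to a concentration range of test compound for 1 h, then 50 ng/ml IGF-1 for 30 min. Western blot of AKT Ser473 relative to total AKT. Rise above unstimulated baseline in treated cells expressed as % of the rise in control cells. Mean of three independent experiments fitted to a sigmoidal dose-response curve for IC50.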

In the next series the test system is V3 cells. The series can be described thus: clonogenic survival assay, DNA-PKcs-deficient cells. It counts as cell-based, Chinese hamster. Particulars: clonogenic survival. The method, boiled down:
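Chinese hamster ovary V3 cells (DNA-PKcs-deficient) and V3-YAC cells (human DNA-PKcs on YAC; kept under G-418 500 μg/ml) in RPMI 1640/10% FBS. Etoposide alone or with 1 μM test compound, or test compound alone, for 16 h. Reseeded drug-free. Crystal violet colony counts after 10-14 days. Fold enhancement as survival ratio. Means ± SD of 3 independent experiments.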

Where [1] appears, read: 100 nM doxorubicin with or without 1 μM KU-0060648, 16 hr.
Setting [2] is: 1 μM etoposide with or without 1 μM KU-0060648, 16 hr.

On to `COc1cccc2c1C(=O)c1c(O)c3c(c(O)c1C2=O)C[C@@](O)(C(=O)CO)C[C@@H]3O[C@H]1C[C@H](N)[C@H](O)[C@H](C)O1` [doxorubicin, reference compound], for which the “survival (clonogenic)” value in the series on SW620 cells (SW620, 100 nM doxorubicin with or without 1 μM KU-0060648, 16 hr) is recorded as 0.06±0.06; in the series with LoVo cells (setting [1]) it was 1.4±0.9; in the series with MCF7 cells (MCF7, 100 nM doxorubicin with or without 1 μM KU-0060648, 16 hr) it was 42.3±13; in the series with T47D cells (setting [1]) it was 9.0±3.2; in the series with MDA-MB-231 cells (MDA-MB-231, 100 nM doxorubicin with or without 1 μM KU-0060648, 16 hr) it was 1.8±0.6. For the same compound, in the series with M059J cells, the “fold more sensitive, DNA-PKcs-deficient M059J versus M059-Fus-1 cells” value is listed as “approximately 23 fold”.
Consider `COc1cc([C@@H]2c3cc4c(cc3[C@@H](O[C@@H]3O[C@@H]5CO[C@@H](C)O[C@H]5[C@H](O)[C@H]3O)[C@H]3COC(=O)[C@H]23)OCO4)cc(OC)c1OP(=O)(O)O` [etoposide phosphate, reference compound], for which the “maximum body weight loss” value in the series with MCF7 xenografts is 3%; in the series with SW620 xenografts (SW620 tumour-bearing mice), “no body weight loss”. For the same compound, in the series on SW620 xenografts (SW620 xenografts, single agent or combination with once daily KU-0060648), the “time to RTV4 (median)” value is given as 6.5 days.
The IC50 is the concentration at which inhibition is half-maximal. On to `O=c1cc(N2CCOCC2)oc2c(-c3cccc4c3sc3ccccc34)cccc12` [NU7441, reference compound], for which the IC50 in the series with PI-3K stood at 3.9 ± 3.5 µM.
With `COc1cc([C@@H]2c3cc4c(cc3[C@@H](O[C@@H]3O[C@@H]5CO[C@@H](C)O[C@H]5[C@H](O)[C@H]3O)[C@H]3COC(=O)[C@H]23)OCO4)cc(OC)c1O` [etoposide, reference compound], the “survival (clonogenic)” value with SW620 cells (SW620, 1 μM etoposide with or without 1 μM KU-0060648, 16 hr) was 4.7±2.0; in the series on LoVo cells (setting [2]) it was 3.5±0.5; in the series with MCF7 cells (MCF7, 1 μM etoposide with or without 1 μM KU-0060648, 16 hr) it was 23±9; with T47D cells (setting [2]), 24±4; in the series on MDA-MB-231 cells (MDA-MB-231, 1 μM etoposide with or without 1 μM KU-0060648, 16 hr) it was 16±10. Moreover, the “fold more sensitive, DNA-PKcs-deficient V3 versus V3-YAC cells” value in the series on V3 cells is reported as “approximately 3 fold”. For the same compound, in the series with M059J cells, the “fold more sensitive, DNA-PKcs-deficient M059J versus M059-Fus-1 cells” value is recorded as “approximately 2.5 fold”.
